Results taken from ChEMBL document CHEMBL4392833, “Thiazolyl-pyrazole derivatives as potential antimycobacterial agents” (Bioorg Med Chem Lett, 2019).

Columns and labels:
[1] = test system: Mycobacterium tuberculosis variant bovis; test: Antitubercular activity against dormant stage of Mycobacterium bovis BCG ATCC 35743 assessed as growth inhibition at 10 ug/ml after 12 days by nitrate reductase assay relative to control; assay type: functional; settings: BCG str. ATCC 35743, 288 h
[2] = test system: Mycobacterium tuberculosis variant bovis; test: Antitubercular activity against dormant stage of Mycobacterium bovis BCG ATCC 35743 after 12 days by nitrate reductase assay; assay type: functional, organism-based; settings: BCG str. ATCC 35743, 288 h
[3] = test system: Mycobacterium tuberculosis variant bovis; test: Antitubercular activity against dormant stage of Mycobacterium bovis BCG ATCC 35743 by two fold dilution technique; assay type: functional; settings: BCG str. ATCC 35743
Method in brief: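 MIC against dormant-stage bacilli, read out by XTT reduction menadione assay (XRMA), with rifampicin MIC determined the same way as reference.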

[4] = test system: Mycobacterium tuberculosis variant bovis; test: Antitubercular activity against dormant stage of Mycobacterium bovis BCG ATCC 35743 assessed as growth inhibition at 30 ug/ml after 12 days by nitrate reductase assay relative to control; assay type: functional; settings: BCG str. ATCC 35743, 288 h
[5] = test system: Mycobacterium tuberculosis variant bovis; test: Antitubercular activity against dormant stage of Mycobacterium bovis BCG ATCC 35743 assessed as growth inhibition at 3 ug/ml after 12 days by nitrate reductase assay relative to control; assay type: functional; settings: BCG str. ATCC 35743, 288 h
[6] = test system: Mycobacterium tuberculosis variant bovis; test: Potency index, ratio of rifampicin MIC to test compound MIC for dormant stage of Mycobacterium bovis BCG ATCC 35743; assay type: functional, BCG str. ATCC 35743

Compound	inhibition at 10 µg/mL [1] [%]	IC50 [2]	MIC90 [3]	inhibition at 30 µg/mL [4] [%]	inhibition at 3 µg/mL [5] [%]	Ratio [6]
Cc1ccc(O)c(C2=NNC(c3cn(-c4ccc(F)cc4)nc3-c3sc(C)nc3C)C2)c1 (stereo not drawn)	82.7	46.4 µM	63.1 µM	97.5	33	–
Cc1nc(C)c(-c2nn(-c3ccc(F)cc3)cc2/C=C/C(=O)c2cc(Cl)c(C)cc2O)s1	52.8	0.79 µM	6.85 µM	97.2	8.47	–
Cc1nc(C)c(-c2nn(-c3ccc(F)cc3)cc2/C=C/C(=O)c2cc(Cl)cc(Cl)c2O)s1	10.1	> 30 µg/mL	> 30 µg/mL	29.8	8.72	–
Cc1nc(C)c(-c2nn(-c3ccc(F)cc3)cc2C2CC(c3c(O)cc(C)c(Cl)c3C)=NN2)s1 (stereo not drawn)	98	5.04 µM	4.55 µM	98.4	89	–
Cc1nc(C)c(-c2nn(-c3ccc(F)cc3)cc2/C=C/C(=O)c2cc(Cl)ccc2O)s1	5.45	> 30 µg/mL	> 30 µg/mL	19.6	5.71	–
Cc1nc(C)c(-c2nn(-c3ccc(F)cc3)cc2/C=C/C(=O)c2c(O)cc(C)c(Cl)c2C)s1	4.19	> 30 µg/mL	> 30 µg/mL	9.91	8.39	–
Cc1nc(C)c(-c2nn(-c3ccc(F)cc3)cc2C2CC(c3cc(Br)ccc3O)=NN2)s1 (stereo not drawn)	98.7	5.79 µM	0.39 µM	99.5	96.2	4
Cc1ccc(O)c(C(=O)/C=C/c2cn(-c3ccc(F)cc3)nc2-c2sc(C)nc2C)c1	85.2	1.59 µM	16.2 µM	96.9	60.9	–
Cc1nc(C)c(-c2nn(-c3ccc(F)cc3)cc2C2CC(c3cc(Cl)c(C)cc3O)=NN2)s1 (stereo not drawn)	89.7	9.65 µM	4.77 µM	98.5	69.6	–
Cc1nc(C)c(-c2nn(-c3ccc(F)cc3)cc2/C=C/C(=O)c2cc(Br)ccc2O)s1	16.4	> 30 µg/mL	> 30 µg/mL	19.2	5.7	–
CO[C@H]1/C=C/O[C@@]2(C)Oc3c(C)c(O)c4c(O)c(c(/C=N/N5CCN(C)CC5)c(O)c4c3C2=O)NC(=O)/C(C)=C\C=C\[C@H](C)[C@H](O)[C@@H](C)[C@@H](O)[C@@H](C)[C@H](OC(C)=O)[C@@H]1C [RIFAMPIN]	–	0.91 µM	0.98 µM	–	–	–
Cc1nc(C)c(-c2nn(-c3ccc(F)cc3)cc2-c2cc(=O)c3cc(Cl)c(C)cc3o2)s1	98.9	3.69 µM	2.85 µM	98.2	99.7	–
Cc1nc(C)c(-c2nn(-c3ccc(F)cc3)cc2C2CC(c3cc(Cl)ccc3O)=NN2)s1 (stereo not drawn)	99.7	2.48 µM	1.54 µM	99.7	99.2	–
Cc1ccc2oc(-c3cn(-c4ccc(F)cc4)nc3-c3sc(C)nc3C)cc(=O)c2c1	96.6	5.89 µM	1.18 µM	95.6	97.6	–
